Test results: ChEMBL document CHEMBL4715848, “1,2,3-Triazole tethered 1,2,4-trioxanes: Studies on their synthesis and effect on osteopontin expression in MDA-MB-435 breast cancer cells” (2020)
Calls of active or inactive are those of the source. No cut-off for these calls is given here.

Legend:
Assay type in all cases: functional
MDA-MB-435 = test: (§1) Down regulation of OPN expression in human MDA-MB-435 cells at 50 uM measured after 24 hrs by Western blot analysis relative to control
Summary of the method: (§2)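 MDA-MB-435 cells (1x10^6 per 6 cm plate) grown 24 h in DMEM/10% FBS with penicillin-streptomycin, 37 °C, 5% CO2, then serum-starved 24 h. Treated 24 h with compound at 50 µM against a DMSO control. Secreted OPN in serum-free supernatant run on non-reducing 10% SDS-PAGE. Lysate β-actin run on 10% SDS-PAGE. Both probed with monoclonal antibodies, read by chemiluminescence and quantified by densitometry.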

[1] = Down regulation of OPN expression in human MDA-MB-435 cells at 10 uM measured after 24 hrs by Western blot analysis relative to control
Summary of the method: as §2, with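 “10” for “50”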

[2] = as §1; summary of the method: as §2

| SMILES | inhibition (MDA-MB-435) | also measured |
| --- | --- | --- |
| CC(CCC1OC(c2ccc(F)cc2)OOC1(C)C)CCn1cc(COC2[C@H]3OCO[C@H]3CO[C@@]23COC(C)(C)O3)nn1 (stereo partly specified) | inactive | – |
| CC(CCC1OC(c2cccc([N+](=O)[O-])c2)OOC1(C)C)CCn1cc(COC2[C@H]3OCO[C@H]3CO[C@@]23COC(C)(C)O3)nn1 (stereo partly specified) | inactive | – |
| CC(CCC1OC2(CCCCC2)OOC1(C)C)CCn1cc(-c2ccc(-c3cn(CCC(C)CCC4OC5(CCCCC5)OOC4(C)C)nn3)cc2)nn1 (stereo unspecified) | inactive | – |
| Cc1ccc(C2OOC(C)(C)C(CCC(C)CCn3cc(COC4[C@H]5OCO[C@H]5CO[C@@]45COC(C)(C)O5)nn3)O2)cc1 (stereo partly specified) | inactive | – |
| CC(CCC1OC(c2ccc(F)cc2)OOC1(C)C)CCn1cc(COCCNCCOCc2cn(CCC(C)CCC3OC(c4ccc(F)cc4)OOC3(C)C)nn2)nn1 (stereo unspecified) | – | fold change (FC) [1]: 0.17 |
| CC(CCC1OC(c2cccc(Br)c2)OOC1(C)C)CCn1cc(-c2ccc(-c3cn(CCC(C)CCC4OC(c5cccc(Br)c5)OOC4(C)C)nn3)cc2)nn1 (stereo unspecified) | inactive | – |
| COc1ccc(C2OOC(C)(C)C(CCC(C)CCn3cc(COC4[C@H]5OCO[C@H]5CO[C@@]45COC(C)(C)O5)nn3)O2)cc1 (stereo partly specified) | – | fold change (FC) [2]: 0.2 |
| CC(CCC1OC(C)(c2ccc(Cl)cc2)OOC1(C)C)CCn1cc(-c2ccc(-c3cn(CCC(C)CCC4OC(C)(c5ccc(Cl)cc5)OOC4(C)C)nn3)cc2)nn1 (stereo unspecified) | inactive | – |
| CC(CCC1OC(c2ccc(Cl)cc2)OOC1(C)C)CCn1cc(-c2ccc(-c3cn(CCC(C)CCC4OC(c5ccc(Cl)cc5)OOC4(C)C)nn3)cc2)nn1 (stereo unspecified) | inactive | – |
| Cc1ccc(C2OOC(C)(C)C(CCC(C)CCn3cc(COCCNCCOCc4cn(CCC(C)CCC5OC(c6ccc(C)cc6)OOC5(C)C)nn4)nn3)O2)cc1 (stereo unspecified) | – | fold change (FC) [1]: 0.15 |
| CC(CCC1OC(c2ccccc2)OOC1(C)C)CCn1cc(COCCNCCOCc2cn(CCC(C)CCC3OC(c4ccccc4)OOC3(C)C)nn2)nn1 (stereo unspecified) | – | fold change (FC) [1]: 0.11 |
| CC(CCC1OC(c2ccc(F)cc2)OOC1(C)C)CCn1cc(-c2ccc(-c3cn(CCC(C)CCC4OC(c5ccc(F)cc5)OOC4(C)C)nn3)cc2)nn1 (stereo unspecified) | inactive | – |
| C[C@@H]1CC[C@H]2[C@@H](C)C(O)O[C@@H]3O[C@]4(C)CC[C@@H]1[C@]32OO4 (stereo partly specified) | – | fold change (FC) [2]: 0.45 |
| CC(CCC1OC(c2ccc3c(c2)OCO3)OOC1(C)C)CCn1cc(COC2[C@H]3OCO[C@H]3CO[C@@]23COC(C)(C)O3)nn1 (stereo partly specified) | inactive | – |
| CC(CCC1OC(c2ccccc2Br)OOC1(C)C)CCn1cc(COC2[C@H]3OCO[C@H]3CO[C@@]23COC(C)(C)O3)nn1 (stereo partly specified) | inactive | – |
| CC(CCC1OC(c2ccco2)OOC1(C)C)CCn1cc(-c2ccc(-c3cn(CCC(C)CCC4OC(c5ccco5)OOC4(C)C)nn3)cc2)nn1 (stereo unspecified) | inactive | – |
| CC(CCC1OC(c2ccc([N+](=O)[O-])cc2)OOC1(C)C)CCn1cc(COCCNCCOCc2cn(CCC(C)CCC3OC(c4ccc([N+](=O)[O-])cc4)OOC3(C)C)nn2)nn1 (stereo unspecified) | – | fold change (FC) [1]: 0.28 |
| CC(CCC1OC(c2ccc(Cl)cc2)OOC1(C)C)CCn1cc(COC2[C@H]3OCO[C@H]3CO[C@@]23COC(C)(C)O3)nn1 (stereo partly specified) | – | fold change (FC) [2]: 0.15 |

| SMILES | inhibition (MDA-MB-435) | also measured |
| --- | --- | --- |
| C[C@@H]1CC[C@H]2[C@@H](C)C(=O)O[C@@H]3O[C@@]4(C)CC[C@@H]1[C@]32OO4 | inactive | – |
| COc1ccc(C2OOC(C)(C)C(CCC(C)CCn3cc(-c4ccc(-c5cn(CCC(C)CCC6OC(c7ccc(OC)cc7)OOC6(C)C)nn5)cc4)nn3)O2)cc1 (stereo unspecified) | inactive | – |
| COc1ccc(C2OOC(C)(C)C(CCC(C)CCn3cc(COCCNCCOCc4cn(CCC(C)CCC5OC(c6ccc(OC)cc6)OOC5(C)C)nn4)nn3)O2)cc1 (stereo unspecified) | – | fold change (FC) [1]: 0.43 |
| CC(CCC1OC(c2cccc3ccccc23)OOC1(C)C)CCn1cc(COC2[C@H]3OCO[C@H]3CO[C@@]23COC(C)(C)O3)nn1 (stereo partly specified) | inactive | – |
| CC(CCC1OC(c2ccc(Cl)cc2)OOC1(C)C)CCn1cc(COCCNCCOCc2cn(CCC(C)CCC3OC(c4ccc(Cl)cc4)OOC3(C)C)nn2)nn1 (stereo unspecified) | – | fold change (FC) [1]: 0.45 |
| CC(CCC1OC(c2ccc([N+](=O)[O-])cc2)OOC1(C)C)CCn1cc(-c2ccc(-c3cn(CCC(C)CCC4OC(c5ccc([N+](=O)[O-])cc5)OOC4(C)C)nn3)cc2)nn1 (stereo unspecified) | inactive | – |
| CC(CCC1OC(c2ccc3c(c2)OCO3)OOC1(C)C)CCn1cc(COCCNCCOCc2cn(CCC(C)CCC3OC(c4ccc5c(c4)OCO5)OOC3(C)C)nn2)nn1 (stereo unspecified) | – | fold change (FC) [1]: 0.33 |
| CC(CCC1OC(c2ccc([N+](=O)[O-])cc2)OOC1(C)C)CCn1cc(COC2[C@H]3OCO[C@H]3CO[C@@]23COC(C)(C)O3)nn1 (stereo partly specified) | inactive | – |
| CC(CCC1OC2(CCCCC2)OOC1(C)C)CCn1cc(COCCNCCOCc2cn(CCC(C)CCC3OC4(CCCCC4)OOC3(C)C)nn2)nn1 (stereo unspecified) | – | fold change (FC) [1]: 0.27 |
| CC(CCC1OC(c2cccc(Br)c2)OOC1(C)C)CCn1cc(COC2[C@H]3OCO[C@H]3CO[C@@]23COC(C)(C)O3)nn1 (stereo partly specified) | – | fold change (FC) [2]: 0.15 |
| CC(CCC1OC2(CCCCC2)OOC1(C)C)CCn1cc(COC2[C@H]3OCO[C@H]3CO[C@@]23COC(C)(C)O3)nn1 (stereo partly specified) | inactive | – |
| CC(CCC1OC(c2cccc3ccccc23)OOC1(C)C)CCn1cc(-c2ccc(-c3cn(CCC(C)CCC4OC(c5cccc6ccccc56)OOC4(C)C)nn3)cc2)nn1 (stereo unspecified) | inactive | – |
| CC(CCC1OC(c2ccc3c(c2)OCO3)OOC1(C)C)CCn1cc(-c2ccc(-c3cn(CCC(C)CCC4OC(c5ccc6c(c5)OCO6)OOC4(C)C)nn3)cc2)nn1 (stereo unspecified) | inactive | – |
| C[C@@H]1CC[C@H]2[C@@H](C)C(OCc3cn(Cc4ccccc4)nn3)O[C@@H]3O[C@]4(C)CC[C@@H]1[C@]32OO4 (stereo partly specified) | – | fold change (FC) [2]: 0.3 |
| CC(CCC1OC(c2cccc(Br)c2)OOC1(C)C)CCn1cc(COCCNCCOCc2cn(CCC(C)CCC3OC(c4cccc(Br)c4)OOC3(C)C)nn2)nn1 (stereo unspecified) | – | fold change (FC) [1]: 0.26 |
| CC(CCC1OC(c2ccccc2Br)OOC1(C)C)CCn1cc(-c2ccc(-c3cn(CCC(C)CCC4OC(c5ccccc5Br)OOC4(C)C)nn3)cc2)nn1 (stereo unspecified) | inactive | – |
| CC(CCC1OC(c2ccco2)OOC1(C)C)CCn1cc(COC2[C@H]3OCO[C@H]3CO[C@@]23COC(C)(C)O3)nn1 (stereo partly specified) | – | fold change (FC) [2]: 0.12 |
| Cc1ccc(C2OOC(C)(C)C(CCC(C)CCn3cc(-c4ccc(-c5cn(CCC(C)CCC6OC(c7ccc(C)cc7)OOC6(C)C)nn5)cc4)nn3)O2)cc1 (stereo unspecified) | inactive | – |
